PLK1 kinase inh: blocks human PLK1 kinase activity | inhibition, % at 10 µM | actives 0.53% (n = 97,000) | AID 619 | recombinant PLK1 kinase, TR-FRET peptide phosphorylation;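 active means inhibition of 50% or more in the single-concentration screen; inactive means inhibition below 50%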;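 further: 0% = DMSO max control and 100% = H-89 dihydrochloride min control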
DAT uptake mod: modulates human dopamine transporter uptake under cocaine. LLC-PK1 hDAT cells, [14C]-dopamine uptake with cocaine IC80; actives deviate in either direction. actives 1.3% (n = 110,000). B-score at 10 µM;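 active means Z score or B-score, a plate-position-corrected score, falls beyond the plate's 99.7% confidence bounds, in either direction; inactive means both scores lie inside the 99.7% bounds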;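 further: scored against the spread of the other compound wells on the same plate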
Rev-RRE block: inhibitors of HIV-1 Rev-RRE RNA interaction; P05866; Rev peptide-RRE RNA binding, FRET; inhibition, % at 8 µM; actives 0.79% (n = 97,000); AID 704;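 active means inhibition above the screen-wide mean plus 3 SD, cut at about 35% in these data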;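 further: 0% = median DMSO wells and 100% = median Neomycin B control wells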
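Test system: labelled RRE RNA duplex and labelled Rev peptide. Times: 5 min compound–RNA preincubation, then 15 min with peptide, 25 °C. Doses: single-dose 8 µM. Measured by: FRET, excitation 480 nm, emission 540 nm donor and 671 nm acceptor. Measure: % inhibition of FRET ratio versus controls.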
EphB4 ephrin blk: blocks human EphB4 binding to ephrin-B2 | actives 0.15% (n = 97,000) | AID 720 | EphB4 LBD / TNYL-RAW-Alexa532 peptide, fluorescence polarization | inhibition, % at 7 µM;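 active means inhibition above the screen-wide mean inhibition plus 3 SD, cut at about 15% in these data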;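 further: 0% = DMSO wells and 100% = excess unlabeled TNYL-RAW peptide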
Target sequence (P54760 whole entry, looked up, the tested form may be a part): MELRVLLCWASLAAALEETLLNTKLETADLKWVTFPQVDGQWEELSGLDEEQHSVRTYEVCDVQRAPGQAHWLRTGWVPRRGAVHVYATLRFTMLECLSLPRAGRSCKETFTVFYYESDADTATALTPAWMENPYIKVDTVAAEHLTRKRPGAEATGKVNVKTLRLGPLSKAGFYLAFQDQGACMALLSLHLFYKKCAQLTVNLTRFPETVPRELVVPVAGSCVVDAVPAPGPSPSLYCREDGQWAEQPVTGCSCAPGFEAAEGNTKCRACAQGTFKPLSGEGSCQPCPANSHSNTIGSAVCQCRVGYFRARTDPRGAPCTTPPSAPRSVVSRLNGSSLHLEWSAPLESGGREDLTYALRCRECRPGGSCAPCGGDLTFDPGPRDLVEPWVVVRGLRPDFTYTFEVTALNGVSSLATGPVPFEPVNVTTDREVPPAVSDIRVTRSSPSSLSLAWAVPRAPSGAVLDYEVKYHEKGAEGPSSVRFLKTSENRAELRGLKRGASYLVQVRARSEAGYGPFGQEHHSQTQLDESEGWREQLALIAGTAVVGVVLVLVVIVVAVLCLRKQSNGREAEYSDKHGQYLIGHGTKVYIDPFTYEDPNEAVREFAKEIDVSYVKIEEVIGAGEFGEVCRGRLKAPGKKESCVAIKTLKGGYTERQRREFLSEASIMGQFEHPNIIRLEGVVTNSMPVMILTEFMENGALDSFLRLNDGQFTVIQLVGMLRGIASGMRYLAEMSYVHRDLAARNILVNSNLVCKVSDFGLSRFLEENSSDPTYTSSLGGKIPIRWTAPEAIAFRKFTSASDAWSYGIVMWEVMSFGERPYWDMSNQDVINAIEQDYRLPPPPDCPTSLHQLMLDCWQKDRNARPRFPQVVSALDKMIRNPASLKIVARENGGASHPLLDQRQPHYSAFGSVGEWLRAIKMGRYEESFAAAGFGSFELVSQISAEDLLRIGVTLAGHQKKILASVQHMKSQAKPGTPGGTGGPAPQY
PLK1 PBD inh: inhibitors of human Plk1 polo box domain binding. P53350. Plk1 PBD phosphopeptide binding, fluorescence polarization. inhibition, %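 (tested at about 20 µM)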. actives 0.13% (n = 97,000); in the data active means inhibition above about 34%, passing the limit was not always enough
FAK inh: blocks human focal adhesion kinase activity; inhibition, %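 (tested at 7 µM)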; actives 0.84% (n = 97,000); biochemical FAK kinase activity assay; AID 727; Q05397;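 further: 0% = DMSO and 100% = reference compound high control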
FAK inh conf: FAK (human) inhibition confirmed; actives 28% (n = 750); inhibition, % at 7 µM; AID 794; shares compounds with FAK inh; FAK kinase biochemical inhibition assay
The depositor's hits bear a star; x = no result given; [ ] = remark or other dose. Hits are enriched below; roughly 3.2% of the tested compounds scored in any of these assays. Unless noted, no stated cut-off is given here; in the data, active means inhibition above about 19%; inactive means the rest.

SMILES	PLK1 kinase inh	DAT uptake mod	Rev-RRE block	EphB4 ephrin blk	PLK1 PBD inh	FAK inh	FAK inh conf
C=CCn1c(SCC(=O)c2cc(C)n(CCOC)c2C)nc2sc(C)c(C)c2c1=O	-8.0	0.0291	-1.0	1.7	5.8	-3.4	x
CCn1c(SCC(=O)N2CCN(c3ccccc3)CC2)nnc1-c1c[nH]c2ccccc12	-9.2	2.45	7.4	-11.2	4.0	1.6	x
COc1cccc(-c2nc(-c3ccccn3)no2)c1	-11.6	1.08	-0.2	4.1	-1.2	98.3*	-2.1
CC1CCc2c(sc3nn[nH]c(=O)c23)C1 (stereo unspecified)	-1.1	0.267	3.7	-4.5	-5.2	25.6*	7.3
Cc1ccc2nc3c(cc(C(N)=S)c(=N)n3CCCOC(C)C)c(=O)n2c1	-2.0	0.871	59.1*	4.1	10.8	28.3*	-2.1
CCOC(=O)N1CCN(C(=O)CCSc2ccccc2)CC1	-10.3	0.557	1.7	-7.5	-11.4	2.4	x
CCn1c2ccccc2c2cc(CN3CCN(C(=O)c4ccco4)CC3)ccc21	-1.1	1.21	0.4	-3.1	10.8	-4.0	x
O=C(N/N=C/c1cccs1)c1cc(-c2ccc3ccccc3c2)n[nH]1	-7.6	0.555	13.7	1.9	34.0	19.6*	2.2
CCc1nc(NCc2cccnc2)c2oc3ccccc3c2n1	-0.3	0.93	4.0	-1.6	5.4	20.2*	5.4
COC(=O)CCC(=O)OC1(C)C(=O)C=C2C=C(C3CC3)N(CC3CC3)C=C2C1=O (stereo unspecified)	x	-0.796	x	x	x	x	x
COc1ccccc1NC(=O)Cn1nnc(-c2ccccc2NC(=O)c2ccco2)n1	-10.3	-0.51	-5.1	4.7	-4.9	26.8*	14.9
CCCCCCOC(=O)C(C#N)c1nc2ccccc2nc1N1CCCCC1 (stereo unspecified)	-15.8	-0.437	18.0	0.9	6.6	-1.0	x
CSc1nc(N(C)CCO)c2sc3nc(-c4ccco4)c4c(c3c2n1)CCC4	12.8	0.123	-13.1	2.3	-16.6	35.8*	-0.7
COc1ccc(OC)c(S(=O)(=O)N2CCN(C)CC2)c1	x	0.317	x	x	x	x	x
C/C(O)=c1/ccc2cccc3nc(C)nc1c23	3.3	-0.756	91.1*[fluorescence artefact?]	2.5	-16.9	24.1*	6.6
CCC(CC)C(=O)NC12CC3CC(CC(C3)C1)C2	-5.8	-0.366	4.5	-0.4	21.7	0.5	x
O=C(Nc1ccccc1)c1ccc(NCc2ccco2)c(S(=O)(=O)N2CCOCC2)c1	-6.4	-0.979	9.4	-0.3	18.2	-2.2	x
COc1ccc(-n2nc(C(=O)NCC(=O)Nc3ccccn3)c3ccccc3c2=O)cc1Cl	-25.8	x	1.2	6.4	19.7	22.5*	44.8*
COc1cc(Cl)cc2c1Sc1ccccc1/C2=C/CCN(C)C	-5.0	1.06	-1.1	2.2	11.1	0.6	x
CCOc1c(Cl)cc(CNCC(C)C)cc1Cl	-14.5	1.53	2.0	-4.9	16.0	-1.2	x
O=c1cc(CSc2nnc(-c3cccs3)n2Cc2ccccc2)nc2sc3ccccc3n12	-7.2	0.00354	-6.8	5.7	8.5	31.0*	4.0
O=C(N/N=C/C=C/c1ccc([N+](=O)[O-])cc1)c1cccs1	-17.4	-0.228	6.5	0.5	-34.5	55.9*	21.4*
Cc1ccc(N2C(=O)[C@@H]3[C@H](C2=O)C2c4ccccc4C=CN2[C@@H]3C(=O)c2ccco2)cc1 (stereo partly specified)	-6.6	1.07	35.8	10.8	-4.1	32.2*	13.5
O=C(Oc1ccccc1)c1c(Cl)cccc1P(=O)(O)O	-7.9	-0.0138	6.6	1.8	23.5	76.2*	58.2*
CC(=O)/C=C1\SC(CC(=O)O)C(=O)N1c1ccccc1 (stereo unspecified)	-15.9	-1.71	11.9	-1.8	-10.0	1.0	x
N#Cc1nc(COc2ccccc2F)oc1NCCc1ccccc1	-7.0	x	12.1	-5.3	-39.2	0.5	x
c1ccc2c(c1)nc(N1CCOCC1)c1c3ccccc3[nH]c21	-18.9	-0.268	0.7	-3.6	-17.0	31.1*	13.8
Cc1nn(-c2ccccc2)c(Cl)c1/C=N/Nc1ccc(S(=O)(=O)Nc2ccccc2C(=O)O)cc1[N+](=O)[O-]	2.1	x	-0.7	1.7	-3.7	19.0*	5.4
